Source: ChEMBL document CHEMBL1817666, “Bicephalic amphiphile architecture affects antibacterial activity” (2011)
Calls of active or inactive are those of the source. The rule behind the calls is not given here.

Tests used:
Type in all cases: functional
Enterococcus faecalis [1] = test: Antibacterial activity against 5 x 10^5 CFU/mL Enterococcus faecalis ATCC 29212 incubated for 72 hrs followed by growing of cells on trypticase soy agar plate for 24 hrs by CLSI M07-A8 broth microdilution method
Summary of the method: (§1)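 After the 72 h, 37 °C Mueller-Hinton microdilution (5 × 10⁵ cfu/well, triplicate wells), 100 µl from each triplicate set is plated on trypticase soy agar and incubated 24 h. MBC is the lowest concentration giving no colonies. At least 3 repeats per organism.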

Escherichia coli [2] = test: Antibacterial activity against 5 x 10^5 CFU/mL Escherichia coli ATCC 25922 after 72 hrs by CLSI M07-A8 broth microdilution method
Summary of the method: (§2)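 Broth microdilution in Mueller-Hinton broth at 37 °C. Serially diluted compound added in triplicate wells, then overnight culture diluted to about 5 × 10⁶ cfu/mL inoculum, giving 5 × 10⁵ cfu/well. Inoculum checked by serial dilution and plating. Plates incubated 72 h at 37 °C. MIC is the lowest concentration with no growth visible by eye. At least 3 repeats per organism.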

Escherichia coli [3] = test: Antibacterial activity against 5 x 10^5 CFU/mL Escherichia coli ATCC 25922 incubated for 72 hrs followed by growing of cells on trypticase soy agar plate for 24 hrs by CLSI M07-A8 broth microdilution method; summary of the method: as §1
Staphylococcus aureus [4] = test: Antibacterial activity against 5 x 10^5 CFU/mL Staphylococcus aureus subsp. aureus ATCC 29213 incubated for 72 hrs followed by growing of cells on trypticase soy agar plate for 24 hrs by CLSI M07-A8 broth microdilution method; summary of the method: as §1
Enterococcus faecalis [5] = test: Antibacterial activity against 2.5 x 10^6 CFU/mL Enterococcus faecalis ATCC 29212 assessed as time required for bacterial killing at 100 uM by microscopy based bacterial killing assay
Escherichia coli [6] = test: Antibacterial activity against 2.5 x 10^6 CFU/mL Escherichia coli ATCC 25922 assessed as time required for bacterial killing at 100 uM by microscopy based bacterial killing assay
Pseudomonas aeruginosa [7] = test: Antibacterial activity against 5 x 10^5 CFU/mL Pseudomonas aeruginosa Boston 41501 ATCC 27853 incubated for 72 hrs followed by growing of cells on trypticase soy agar plate for 24 hrs by CLSI M07-A8 broth microdilution method; summary of the method: as §1
Staphylococcus aureus [8] = test: Antibacterial activity against 2.5 x 10^6 CFU/mL Staphylococcus aureus subsp. aureus ATCC 29213 assessed as time required for bacterial killing at 100 uM by microscopy based bacterial killing assay
Enterococcus faecalis [9] = test: Antibacterial activity against 5 x 10^5 CFU/mL Enterococcus faecalis ATCC 29212 after 72 hrs by CLSI M07-A8 broth microdilution method; summary of the method: as §2
Staphylococcus aureus [10] = test: Antibacterial activity against 5 x 10^5 CFU/mL Staphylococcus aureus subsp. aureus ATCC 29213 after 72 hrs by CLSI M07-A8 broth microdilution method; summary of the method: as §2
Pseudomonas aeruginosa [11] = test: Antibacterial activity against 5 x 10^5 CFU/mL Pseudomonas aeruginosa Boston 41501 ATCC 27853 after 72 hrs by CLSI M07-A8 broth microdilution method; summary of the method: as §2

## CCCCCCCCCCCCCCOc1ccc(C[N+](C)(C)C)cc1.[Br-]
Enterococcus faecalis [1]
  MBC: 16 µM
Escherichia coli [2]; ATCC 25922, 72 h
  MIC: > 500 µM
Escherichia coli [3]
  MBC: > 500 µM
Staphylococcus aureus [4]
  MBC: 6 µM
Enterococcus faecalis [5]
  Time: 0.25 h
Escherichia coli [6]
  Activity: inactive
Pseudomonas aeruginosa [7]
  MBC: > 500 µM
Staphylococcus aureus [8]
  Time: 0.25 h
Enterococcus faecalis [9]; ATCC 29212, 72 h
  MIC: 16 µM
Staphylococcus aureus [10]; ATCC 29213, 72 h
  MIC: 6 µM
Pseudomonas aeruginosa [11]; Boston 41501 ATCC 27853, 72 h
  MIC: > 500 µM

## CCCCCCCCCCCCOS(=O)(=O)[O-].[Na+] [SODIUM LAURYL SULFATE]
Enterococcus faecalis [1]
  MBC: 500 µM
Escherichia coli [2]; ATCC 25922, 72 h
  MIC: > 500 µM
Escherichia coli [3]
  MBC: > 500 µM
Staphylococcus aureus [4]
  MBC: 250 µM
Pseudomonas aeruginosa [7]
  MBC: > 500 µM
Enterococcus faecalis [9]; ATCC 29212, 72 h
  MIC: 500 µM
Staphylococcus aureus [10]; ATCC 29213, 72 h
  MIC: 250 µM
Pseudomonas aeruginosa [11]; Boston 41501 ATCC 27853, 72 h
  MIC: > 500 µM

## CCCCCCCCCCCCCCOc1ccc(C[N+](C)(C)C)cc1C[N+](C)(C)C.[Br-].[Br-]
Enterococcus faecalis [1]
  MBC: 16 µM
Escherichia coli [2]; ATCC 25922, 72 h
  MIC: 31 µM
Escherichia coli [3]
  MBC: 31 µM
Staphylococcus aureus [4]
  MBC: 6 µM
Enterococcus faecalis [5]
  Time: 2 h
Escherichia coli [6]
  Time: 1 h
Pseudomonas aeruginosa [7]
  MBC: 125 µM
Staphylococcus aureus [8]
  Time: 1 h
Enterococcus faecalis [9]; ATCC 29212, 72 h
  MIC: 16 µM
Staphylococcus aureus [10]; ATCC 29213, 72 h
  MIC: 6 µM
Pseudomonas aeruginosa [11]; Boston 41501 ATCC 27853, 72 h
  MIC: 125 µM

## CCCCCCCCCCCCCCOc1cccc(C[N+](C)(C)C)c1C[N+](C)(C)C.[Br-].[Br-]
Enterococcus faecalis [1]
  MBC: 31 µM
Escherichia coli [2]; ATCC 25922, 72 h
  MIC: 63 µM
Escherichia coli [3]
  MBC: 63 µM
Staphylococcus aureus [4]
  MBC: 6 µM
Enterococcus faecalis [5]
  Time: 24 h
Escherichia coli [6]
  Time: 0.5 h
Pseudomonas aeruginosa [7]
  MBC: 125 µM
Staphylococcus aureus [8]
  Time: 1 h
Enterococcus faecalis [9]; ATCC 29212, 72 h
  MIC: 31 µM
Staphylococcus aureus [10]; ATCC 29213, 72 h
  MIC: 6 µM
Pseudomonas aeruginosa [11]; Boston 41501 ATCC 27853, 72 h
  MIC: 125 µM

## N,N,N-trimethylhexadecan-1-aminium bromide
Enterococcus faecalis [1]
  MBC: 4 µM
Escherichia coli [2]
  MIC: 63 µM
Escherichia coli [3]
  MBC: 63 µM
Staphylococcus aureus [4]
  MBC: 4 µM
Pseudomonas aeruginosa [7]
  MBC: > 500 µM
Enterococcus faecalis [9]
  MIC: 4 µM
Staphylococcus aureus [10]
  MIC: 4 µM
Pseudomonas aeruginosa [11]
  MIC: > 500 µM

## CCCCCCCCCCCCCCOc1cc(C[N+](C)(C)C)cc(C[N+](C)(C)C)c1.[Br-].[Br-]
Enterococcus faecalis [1]
  MBC: 31 µM
Escherichia coli [2]; ATCC 25922, 72 h
  MIC: 31 µM
Escherichia coli [3]
  MBC: 31 µM
Staphylococcus aureus [4]
  MBC: 4 µM
Enterococcus faecalis [5]
  Time: 0.25 h
Escherichia coli [6]
  Time: 1 h
Pseudomonas aeruginosa [7]
  MBC: 63 µM
Staphylococcus aureus [8]
  Time: 0.25 h
Enterococcus faecalis [9]; ATCC 29212, 72 h
  MIC: 31 µM
Staphylococcus aureus [10]; ATCC 29213, 72 h
  MIC: 4 µM
Pseudomonas aeruginosa [11]; Boston 41501 ATCC 27853, 72 h
  MIC: 63 µM

## CCCCCCCCCCOc1cc(C[N+](C)(C)C)ccc1C[N+](C)(C)C
Enterococcus faecalis [1]
  MBC: 500 µM
Escherichia coli [2]; ATCC 25922, 72 h
  MIC: > 500 µM
Escherichia coli [3]
  MBC: > 500 µM
Staphylococcus aureus [4]
  MBC: 250 µM
Enterococcus faecalis [5]
  Activity: inactive
Escherichia coli [6]
  Activity: inactive
Pseudomonas aeruginosa [7]
  MBC: > 500 µM
Staphylococcus aureus [8]
  Activity: inactive
Enterococcus faecalis [9]; ATCC 29212, 72 h
  MIC: 500 µM
Staphylococcus aureus [10]; ATCC 29213, 72 h
  MIC: 250 µM
Pseudomonas aeruginosa [11]; Boston 41501 ATCC 27853, 72 h
  MIC: > 500 µM

## CCCCCCCCCCCCCCCCCCOc1cc(C[N+](C)(C)C)ccc1C[N+](C)(C)C.[Br-].[Br-]
Enterococcus faecalis [1]
  MBC: 31 µM
Escherichia coli [2]; ATCC 25922, 72 h
  MIC: 63 µM
Escherichia coli [3]
  MBC: 63 µM
Staphylococcus aureus [4]
  MBC: 16 µM
Enterococcus faecalis [5]
  Time: 0.25 h
Escherichia coli [6]
  Time: 0.5 h
Pseudomonas aeruginosa [7]
  MBC: 250 µM
Staphylococcus aureus [8]
  Time: 0.25 h
Enterococcus faecalis [9]; ATCC 29212, 72 h
  MIC: 31 µM
Staphylococcus aureus [10]; ATCC 29213, 72 h
  MIC: 16 µM
Pseudomonas aeruginosa [11]; Boston 41501 ATCC 27853, 72 h
  MIC: 250 µM

## CCCCCCCCCCCCCCOc1c(C[N+](C)(C)C)cccc1C[N+](C)(C)C.[Br-].[Br-]
Enterococcus faecalis [1]
  MBC: 50 µM
Escherichia coli [2]; ATCC 25922, 72 h
  MIC: 125 µM
Escherichia coli [3]
  MBC: 125 µM
Staphylococcus aureus [4]
  MBC: 16 µM
Enterococcus faecalis [5]
  Activity: inactive
Escherichia coli [6]
  Activity: inactive
Pseudomonas aeruginosa [7]
  MBC: 500 µM
Staphylococcus aureus [8]
  Time: 48 h
Enterococcus faecalis [9]; ATCC 29212, 72 h
  MIC: 50 µM
Staphylococcus aureus [10]; ATCC 29213, 72 h
  MIC: 16 µM
Pseudomonas aeruginosa [11]; Boston 41501 ATCC 27853, 72 h
  MIC: 500 µM

## CCCCCCCCCCCCCCOc1cc(C[N+](C)(C)C)ccc1C[N+](C)(C)C.[Br-].[Br-]
Enterococcus faecalis [1]
  MBC: 31 µM
Escherichia coli [2]; ATCC 25922, 72 h
  MIC: 63 µM
Escherichia coli [3]
  MBC: 63 µM
Staphylococcus aureus [4]
  MBC: 16 µM
Enterococcus faecalis [5]
  Time: 48 h
Escherichia coli [6]
  Time: 72 h
Pseudomonas aeruginosa [7]
  MBC: 250 µM
Staphylococcus aureus [8]
  Time: 48 h
Enterococcus faecalis [9]; ATCC 29212, 72 h
  MIC: 31 µM
Staphylococcus aureus [10]; ATCC 29213, 72 h
  MIC: 16 µM
Pseudomonas aeruginosa [11]; Boston 41501 ATCC 27853, 72 h
  MIC: 250 µM

## CCCCCCCCCCCCCCCCOc1cc(C[N+](C)(C)C)cc(C[N+](C)(C)C)c1.[Br-].[Br-]
Enterococcus faecalis [1]
  MBC: 31 µM
Escherichia coli [2]; ATCC 25922, 72 h
  MIC: 63 µM
Escherichia coli [3]
  MBC: 63 µM
Staphylococcus aureus [4]
  MBC: 8 µM
Enterococcus faecalis [5]
  Time: 0.25 h
Escherichia coli [6]
  Time: 0.25 h
Pseudomonas aeruginosa [7]
  MBC: 125 µM
Staphylococcus aureus [8]
  Time: 0.25 h
Enterococcus faecalis [9]; ATCC 29212, 72 h
  MIC: 31 µM
Staphylococcus aureus [10]; ATCC 29213, 72 h
  MIC: 8 µM
Pseudomonas aeruginosa [11]; Boston 41501 ATCC 27853, 72 h
  MIC: 125 µM

## CCCCCCCCCCCCOc1cc(C[N+](C)(C)C)ccc1C[N+](C)(C)C
Enterococcus faecalis [1]
  MBC: 125 µM
Escherichia coli [2]; ATCC 25922, 72 h
  MIC: 500 µM
Escherichia coli [3]
  MBC: 500 µM
Staphylococcus aureus [4]
  MBC: 31 µM
Enterococcus faecalis [5]
  Activity: inactive
Escherichia coli [6]
  Activity: inactive
Pseudomonas aeruginosa [7]
  MBC: > 500 µM
Staphylococcus aureus [8]
  Activity: inactive
Enterococcus faecalis [9]; ATCC 29212, 72 h
  MIC: 125 µM
Staphylococcus aureus [10]; ATCC 29213, 72 h
  MIC: 31 µM
Pseudomonas aeruginosa [11]; Boston 41501 ATCC 27853, 72 h
  MIC: > 500 µM

## CCCCCCCCCCCCCCCCOc1cc(C[N+](C)(C)C)ccc1C[N+](C)(C)C.[Br-].[Br-]
Enterococcus faecalis [1]
  MBC: 50 µM
Escherichia coli [2]; ATCC 25922, 72 h
  MIC: 63 µM
Escherichia coli [3]
  MBC: 63 µM
Staphylococcus aureus [4]
  MBC: 16 µM
Enterococcus faecalis [5]
  Activity: inactive
Escherichia coli [6]
  Time: 2 h
Pseudomonas aeruginosa [7]
  MBC: 125 µM
Staphylococcus aureus [8]
  Time: 24 h
Enterococcus faecalis [9]; ATCC 29212, 72 h
  MIC: 50 µM
Staphylococcus aureus [10]; ATCC 29213, 72 h
  MIC: 16 µM
Pseudomonas aeruginosa [11]; Boston 41501 ATCC 27853, 72 h
  MIC: 125 µM

## CCCCCCCCCCCC[N+](C)(C)C
Enterococcus faecalis [1]
  MBC: 125 µM
Escherichia coli [2]; ATCC 25922, 72 h
  MIC: 250 µM
Escherichia coli [3]
  MBC: 250 µM
Staphylococcus aureus [4]
  MBC: 63 µM
Pseudomonas aeruginosa [7]
  MBC: > 500 µM
Enterococcus faecalis [9]; ATCC 29212, 72 h
  MIC: 125 µM
Staphylococcus aureus [10]; ATCC 29213, 72 h
  MIC: 63 µM
Pseudomonas aeruginosa [11]; Boston 41501 ATCC 27853, 72 h
  MIC: > 500 µM

## CCCCCCCCCCOc1ccc(C[N+](C)(C)C)cc1.[Br-]
Enterococcus faecalis [1]
  MBC: 16 µM
Escherichia coli [2]; ATCC 25922, 72 h
  MIC: 63 µM
Escherichia coli [3]
  MBC: 63 µM
Staphylococcus aureus [4]
  MBC: 8 µM
Enterococcus faecalis [5]
  Time: 0.5 h
Escherichia coli [6]
  Time: 0.5 h
Pseudomonas aeruginosa [7]
  MBC: 250 µM
Staphylococcus aureus [8]
  Time: 0.5 h
Enterococcus faecalis [9]; ATCC 29212, 72 h
  MIC: 16 µM
Staphylococcus aureus [10]; ATCC 29213, 72 h
  MIC: 8 µM
Pseudomonas aeruginosa [11]; Boston 41501 ATCC 27853, 72 h
  MIC: 250 µM
